From ChEMBL document CHEMBL6121033, “N-Arylsulfonylated C-Homoaporphines as a New Class of Antiplatelet and Antimicrobial Agents” (ACS Med Chem Lett, 2025)
In brackets after ≈: the same amount, converted by molar mass. Activity calls are given as the source filed them. The rule behind the calls is not given here.

What was measured:
Plasma [1] = assay: Antiplatelet aggregation activity in rabbit platelet-rich plasma assessed as inhibition of arachidonic acid-induced platelet aggregation by turbidimetric based Lumi-aggregometry; format: functional; conditions: Oryctolagus cuniculus
Macrophomina phaseolina = assay: Antifungal activity against Macrophomina phaseolina assessed as inhibition of fungal growth by agar well diffusion method; format: functional
Trichoderma reesei [2] = assay: Antifungal activity against Trichoderma reesei assessed as inhibition of fungal growth by agar well diffusion method; format: functional
Aspergillus niger [3] = assay: Antifungal activity against Aspergillus niger assessed as inhibition of fungal growth by agar well diffusion method; format: functional
Trichoderma reesei [4] = assay: Potency index, ratio of Ketaconazole MIC to test compound MIC for antifungal activity against Trichoderma reesei assessed as inhibition of fungal growth by agar well diffusion method; format: functional
Escherichia coli = assay: Antibacterial activity against Escherichia coli MTCC 443 assessed as inhibition of bacterial growth incubated for 24 hrs by serial dilution method; format: functional
Outline: (§1)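 MIC found by serial dilution, with ampicillin as positive control. Strains were Gram-negative E. coli MTCC 443 and Gram-positive B. subtilis MTCC 10619. A first agar diffusion screen of all compounds and the control was run at a fixed 100 μg/mL.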

Bacillus subtilis = assay: Antibacterial activity against Bacillus subtilis MTCC 10619 assessed as inhibition of bacterial growth incubated for 24 hrs by serial dilution method; format: functional; outline: as §1
Plasma [5] = assay: Potency index, ratio of Acetylsalicylic acid IC50 to test compound IC50 for antiplatelet aggregation activity in rabbit platelet-rich plasma assessed as inhibition of arachidonic acid-induced platelet aggregation by turbidimetric aggregometry analysis; format: functional, Oryctolagus cuniculus
Aspergillus niger [6] = assay: Potency index, ratio of Ketaconazole MIC to test compound MIC for antifungal activity against Aspergillus niger assessed as inhibition of fungal growth by agar well diffusion method; format: functional

Compound | IC50 (Plasma [1]) [µg/mL] | MIC (Macrophomina phaseolina) [µg/mL] | MIC (Trichoderma reesei [2]) [µg/mL] | MIC (Aspergillus niger [3]) [µg/mL] | Ratio (Trichoderma reesei [4]) | MIC (Escherichia coli) [µg/mL] | Activity (Bacillus subtilis) | Ratio (Plasma [5]) | Activity (Macrophomina phaseolina) | MIC (Bacillus subtilis) [µg/mL] | Ratio (Aspergillus niger [6]) | Ratio IC50 (Plasma [5]) | Activity (Aspergillus niger [3]) | Activity (Trichoderma reesei [2]) | Activity (Escherichia coli)
COc1cc2c(cc1OC)-c1c(OC)c(OCc3ccccc3)cc3c1C(CC2)N(S(=O)(=O)c1ccc([N+](=O)[O-])cc1)CC3 (stereo not given) | 30 (≈ 48.6 µM) | 12.5 (≈ 20.3 µM) | 6.25 (≈ 10.1 µM) | 50 (≈ 81.1 µM) | 1 | 12.5 (≈ 20.3 µM) | inactive |  |  |  |  |  |  |  | 
COc1cc2c(cc1OC)-c1c(OC)c(OC)cc3c1C(CC2)N(S(=O)(=O)c1cccc(C)c1)CC3 (stereo not given) | 12.7 (≈ 24.8 µM) |  | 12.5 (≈ 24.5 µM) | 12.5 (≈ 24.5 µM) |  | 6.25 (≈ 12.3 µM) |  | ~3 | inactive | 25 (≈ 49.1 µM) | 1 |  |  |  | 
CC(=O)Oc1ccccc1C(=O)O [ASPIRIN] | 21.3 (≈ 118 µM) |  |  |  |  |  |  |  |  |  |  |  |  |  | 
COc1cc2c(cc1OC)-c1c(OC)c(OCc3ccccc3)cc3c1C(CC2)N(S(=O)(=O)c1cccc(C)c1)CC3 (stereo not given) | 10.5 (≈ 17.9 µM) | 50 (≈ 85.4 µM) | 25 (≈ 42.7 µM) |  |  | 50 (≈ 85.4 µM) |  |  |  | 25 (≈ 42.7 µM) |  | >2 | inactive |  | 
COc1cc2c(cc1OC)-c1c(OCc3ccccc3)c(OC)cc3c1C(CC2)N(S(=O)(=O)c1ccc([N+](=O)[O-])cc1)CC3 (stereo not given) | 32.7 (≈ 53 µM) | 12.5 (≈ 20.3 µM) |  | 25 (≈ 40.5 µM) |  | 50 (≈ 81.1 µM) |  |  |  | 12.5 (≈ 20.3 µM) |  |  |  | inactive | 
COc1cc2c(cc1OC)-c1c(OCc3ccccc3)c(OC)cc3c1C(CC2)N(S(=O)(=O)c1ccc(C(C)(C)C)cc1)CC3 (stereo not given) | 35 (≈ 55.7 µM) |  |  | 12.5 (≈ 19.9 µM) |  | 6.25 (≈ 9.96 µM) | inactive |  | inactive |  | 1 |  |  | inactive | 
CC(=O)N1CCN(c2ccc(OCC3COC(Cn4ccnc4)(c4ccc(Cl)cc4Cl)O3)cc2)CC1 (stereo not given) [KETOCONAZOLE] |  | 12.5 (≈ 23.5 µM) | 6.25 (≈ 11.8 µM) | 12.5 (≈ 23.5 µM) |  |  |  |  |  |  |  |  |  |  | 
COc1cc2c(cc1OC)-c1c(OCc3ccccc3)c(OC)cc3c1C(CC2)N(S(=O)(=O)c1cccc(C(F)(F)F)c1)CC3 (stereo not given) | 8 (≈ 12.5 µM) | 12.5 (≈ 19.5 µM) | 25 (≈ 39.1 µM) | 25 (≈ 39.1 µM) |  | 6.25 (≈ 9.77 µM) |  | ~3 |  | 25 (≈ 39.1 µM) |  |  |  |  | 
COc1cc2c(cc1OC)-c1c(OC)c(OC)cc3c1C(CC2)N(S(=O)(=O)c1cccc(C(F)(F)F)c1)CC3 (stereo not given) | 9.6 (≈ 17 µM) | 12.5 (≈ 22.2 µM) |  | 25 (≈ 44.4 µM) |  | 25 (≈ 44.4 µM) |  | ~3 |  | 100 (≈ 177 µM) |  |  |  | inactive | 
COc1cc2c(cc1OC)-c1c(OC)c(OC)cc3c1C(CC2)N(S(=O)(=O)c1ccccc1)CC3 (stereo not given) | 15 (≈ 30.3 µM) |  |  | 25 (≈ 50.4 µM) |  | 12.5 (≈ 25.2 µM) |  | ~3 | inactive | 50 (≈ 101 µM) |  |  |  | inactive | 
COc1cc2c(cc1OC)-c1c(OC)c(OCc3ccccc3)cc3c1C(CC2)N(S(=O)(=O)c1cccc(C(F)(F)F)c1)CC3 (stereo not given) | 7 (≈ 10.9 µM) |  | 6.25 (≈ 9.77 µM) |  | 1 | 6.25 (≈ 9.77 µM) |  |  | inactive | 6.25 (≈ 9.77 µM) |  | 3 | inactive |  | 
COc1cc2c(cc1OC)-c1c(OC)c(OC)cc3c1C(CC2)N(S(=O)(=O)c1ccc([N+](=O)[O-])cc1)CC3 (stereo not given) | 30 (≈ 55.5 µM) | 12.5 (≈ 23.1 µM) |  | 50 (≈ 92.5 µM) |  |  | inactive |  |  |  |  |  |  | inactive | inactive
COc1cc2c(cc1OC)-c1c(OCc3ccccc3)c(OC)cc3c1C(CC2)N(S(=O)(=O)c1cccc(C)c1)CC3 (stereo not given) | 12.7 (≈ 21.6 µM) | 25 (≈ 42.7 µM) | 12.5 (≈ 21.3 µM) | 12.5 (≈ 21.3 µM) |  | 3.12 (≈ 5.34 µM) |  | ~3 |  | 3.12 (≈ 5.34 µM) | 1 |  |  |  | 
CC1(C)S[C@@H]2[C@H](NC(=O)[C@H](N)c3ccccc3)C(=O)N2[C@H]1C(=O)O [AMPICILLIN] |  |  |  |  |  | 12.5 (≈ 35.8 µM) |  |  |  | 25 (≈ 71.5 µM) |  |  |  |  | 
COc1cc2c(cc1OC)-c1c(OCc3ccccc3)c(OC)cc3c1C(CC2)N(S(=O)(=O)c1ccccc1)CC3 (stereo not given) | 12.7 (≈ 22.1 µM) |  |  | 6.25 (≈ 10.9 µM) |  |  | inactive | ~3 | inactive |  |  |  |  | inactive | inactive
COc1cc2c(cc1OC)-c1c(OC)c(OCc3ccccc3)cc3c1C(CC2)N(S(=O)(=O)c1ccccc1)CC3 (stereo not given) | 14.7 (≈ 25.6 µM) |  |  |  |  |  |  | ~3 | inactive | 12.5 (≈ 21.9 µM) |  |  | inactive | inactive | inactive
COc1cc2c(cc1OC)-c1c(OC)c(OC)cc3c1C(CC2)N(S(=O)(=O)c1ccc(C(C)(C)C)cc1)CC3 (stereo not given) | 36.7 (≈ 66.4 µM) | 6.25 (≈ 11.3 µM) |  | 100 (≈ 181 µM) |  | 3.12 (≈ 5.66 µM) |  |  |  | 12.5 (≈ 22.7 µM) |  |  |  | inactive | 
COc1cc2c(cc1OC)-c1c(OC)c(OCc3ccccc3)cc3c1C(CC2)N(S(=O)(=O)c1ccc(C(C)(C)C)cc1)CC3 (stereo not given) | 35 (≈ 55.7 µM) | 25 (≈ 39.8 µM) | 50 (≈ 79.6 µM) | 6.25 (≈ 9.96 µM) |  |  |  |  |  | 25 (≈ 39.8 µM) |  |  |  |  | inactive
